Laboratory results: ChEMBL document CHEMBL1914393, “Chemical scaffolds with structural similarities to siderophores of nonribosomal peptide-polyketide origin as novel antimicrobials against Mycobacterium tuberculosis and Yersinia pestis” (Bioorg Med Chem Lett, 2011)
Values after ≈ are worked out from the molar mass of the structure shown. Active and inactive are the calls of the source.

What was measured:
[1] = tested on: Mycobacterium tuberculosis; test: Antimicrobial activity against Mycobacterium tuberculosis H37Rv in GASTD medium after 10 days by spectrophotometric analysis; format: functional, organism-based; conditions: 240 h
Method in brief: (§1)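 Virulent H37Rv, twofold microdilution in iron-limiting GASTD or GASTD plus 100 μM FeCl3, started at OD600 0.001 from deferrated stocks. Compounds were added in DMSO (0.5% final) up to 500 μM or the solubility limit. Cultures sat stationary for 10 days at 37 °C, read at OD600. IC50 from sigmoidal fits to triplicates; MIC90 is the lowest concentration giving ≥90% inhibition versus DMSO controls. Ratios are +Fe/GASTD.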

[2] = tested on: Mycobacterium tuberculosis; test: Antimicrobial activity against Mycobacterium tuberculosis H37Rv in GASTD medium supplemented with 100 uM FeCl3 after 10 days by spectrophotometric analysis; format: functional, organism-based; conditions: 240 h; method in brief: as §1
[3] = tested on: Mycobacterium tuberculosis; test: Ratio of IC50 for Mycobacterium tuberculosis H37Rv in GASTD medium supplemented with 100 uM FeCl3 to IC50 for Mycobacterium tuberculosis H37Rv in Fe-deficient GASTD medium; format: functional; method in brief: as §1
[4] = tested on: Mycobacterium tuberculosis; test: Ratio of MIC90 for Mycobacterium tuberculosis H37Rv in GASTD medium supplemented with 100 uM FeCl3 to MIC90 for Mycobacterium tuberculosis H37Rv in Fe-deficient GASTD medium; format: functional; method in brief: as §1
[5] = tested on: Mycobacterium tuberculosis; test: Bactericidal activity against Mycobacterium tuberculosis H37Rv in GASTD medium at 2 times MIC after 30 days by colony counting; format: functional, organism-based
Method in brief: (§2)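 Duplicate GASTD cultures were treated and incubated as in the growth assay (37 °C, 10 days), then serial 10-fold dilutions were plated on Middlebrook 7H11. Colonies were counted after 30 days at 37 °C and reported as CFU/mL. Bactericidal was defined as >99% killing relative to inoculum.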

Yersinia pestis [6] = test: Antimicrobial activity against Yersinia pestis KIM6-2082.1+ in PMHD medium after 26 hrs by spectrophotometric analysis; format: functional, organism-based
Yersinia pestis [7] = test: Antimicrobial activity against Yersinia pestis KIM6-2082.1+ in PMHD medium supplemented with 100 uM FeCl3 after 26 hrs by spectrophotometric analysis; format: functional, organism-based
Yersinia pestis [8] = test: Ratio of IC50 for Yersinia pestis KIM6-2082.1+ in PMHD medium supplemented with 100 uM FeCl3 to IC50 for Yersinia pestis KIM6-2082.1+ in Fe-deficient PMHD medium; format: functional
Yersinia pestis [9] = test: Bactericidal activity against Yersinia pestis KIM6-2082.1+ in PMHD medium at MIC after 3 days by colony counting; format: functional, organism-based
Yersinia pestis [10] = test: Ratio of MIC90 for Yersinia pestis KIM6-2082.1+ in PMHD medium supplemented with 100 uM FeCl3 to IC50 for Yersinia pestis KIM6-2082.1+ in Fe-deficient PMHD medium; format: functional
Yersinia pestis [11] = test: Bactericidal activity against Yersinia pestis KIM6-2082.1+ in PMHD medium at 2 times MIC after 3 days by colony counting; format: functional, organism-based
[12] = tested on: Mycobacterium tuberculosis; test: Bactericidal activity against Mycobacterium tuberculosis H37Rv in GASTD medium at MIC after 30 days by colony counting; format: functional, organism-based; method in brief: as §2
HeLa = test: Cytotoxicity against human HeLa cells at 16 uM after 24 hrs by ATPLite assay; format: cell-based
Method in brief: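 HeLa cells in 96-well format, read with an ATPLite reagent-based viability assay. Cell–compound contact lasted 4 hr or 24 hr, and viability was expressed relative to untreated controls.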

SMILES	IC50 [1]	MIC90 [1]	IC50 [2]	MIC90 [2]	Ratio IC50 [3]	Ratio [4]	Activity [5]	IC50 (Yersinia pestis [6])	MIC90 (Yersinia pestis [6])	IC50 (Yersinia pestis [7])	MIC90 (Yersinia pestis [7])	Ratio IC50 (Yersinia pestis [8])	Activity (Yersinia pestis [9])	Ratio (Yersinia pestis [10])	Activity (Yersinia pestis [11])	Activity [12]	Activity (HeLa)
NNC(=O)c1ccncc1 [ISONIAZID]	0.07 µM	0.2 µM (≈ 0.0274 µg/mL)	0.09 µM	0.2 µM (≈ 0.0274 µg/mL)	1	1	Active	–	–	–	–	–	–	–	–	–	–
O=S(=O)(c1ccccc1)N1N=C(c2ccccc2O)C[C@H]1c1ccccc1O	> 63 µM	> 63 µM	> 16 µM	> 31 µM	–	–	–	8 µM	> 31 µM	> 31 µM	> 31 µM	>4	–	–	–	–	–
Oc1ccccc1C1=NN[C@H](c2ccccc2O)C1	25 µM	66 µM (≈ 16.8 µg/mL)	18 µM	59 µM (≈ 15 µg/mL)	1	1	Active	9 µM	31 µM (≈ 7.88 µg/mL)	> 8 µM	> 8 µM	–	Active	–	–	–	–
O=C(NO)N1N=C(c2ccccc2O)C[C@H]1c1ccccc1O	54 µM	> 63 µM	> 32 µM	> 31 µM	–	–	–	8 µM	> 31 µM	> 31 µM	> 31 µM	>4	–	–	–	–	–
NC(=O)N1N=C(c2ccccc2O)C[C@H]1c1ccc(O)cc1	> 63 µM	> 63 µM	> 32 µM	> 63 µM	–	–	–	> 31 µM	> 31 µM	> 31 µM	> 31 µM	–	–	–	–	–	–
CN[C@@H]1[C@H](O[C@H]2[C@H](O[C@H]3[C@H](O)[C@@H](O)[C@H](N=C(N)N)[C@@H](O)[C@@H]3N=C(N)N)O[C@@H](C)[C@]2(O)C=O)O[C@@H](CO)[C@H](O)[C@H]1O [STREPTOMYCIN]	–	–	–	–	–	–	–	1 µM	1 µM (≈ 0.582 µg/mL)	1 µM	2 µM (≈ 1.16 µg/mL)	1	–	2	Active	–	–
Cc1ccc(S(=O)(=O)N2N=C(c3ccccc3O)C[C@H]2c2ccccc2O)cc1	> 63 µM	> 63 µM	> 31 µM	> 31 µM	–	–	–	> 31 µM	> 31 µM	> 16 µM	> 16 µM	–	–	–	–	–	–
C/C(=N\NC(=O)NO)c1ccc(O)cc1	> 500 µM	> 500 µM	> 500 µM	> 500 µM	–	–	–	> 500 µM	> 500 µM	> 500 µM	> 500 µM	–	–	–	–	–	–
CC(=O)N1N=C(c2ccccc2O)C[C@H]1c1ccccc1O	> 31 µM	> 32 µM	> 16 µM	> 16 µM	–	–	–	> 31 µM	> 31 µM	> 31 µM	> 31 µM	–	–	–	–	–	–
O=S(=O)(c1ccccc1)N1N=C(c2ccccc2O)C[C@H]1c1ccc(O)cc1	> 63 µM	> 63 µM	> 31 µM	> 31 µM	–	–	–	> 16 µM	> 16 µM	> 31 µM	> 31 µM	–	–	–	–	–	–
NC(=O)N1N=C(c2ccccc2O)C[C@H]1c1ccccc1O	77 µM	208 µM (≈ 61.8 µg/mL)	64 µM	104 µM (≈ 30.9 µg/mL)	1	0.5	Active	> 250 µM	> 250 µM	> 250 µM	> 250 µM	–	–	–	–	–	–
NC(=S)N1N=C(c2ccccc2O)C[C@H]1c1ccccc1O	53 µM	125 µM (≈ 39.2 µg/mL)	50 µM	125 µM (≈ 39.2 µg/mL)	1	1	Active	181 µM	> 250 µM	> 63 µM	> 63 µM	–	–	–	–	–	–
N=C(NO)N/N=C/c1ccc(O)cc1	43 µM	222 µM (≈ 43.1 µg/mL)	43 µM	132 µM (≈ 25.6 µg/mL)	1	1	Active	> 500 µM	> 500 µM	> 500 µM	> 500 µM	–	–	–	–	–	–
N=C(N)N1N=C(c2ccccc2O)C[C@H]1c1ccc(O)cc1	31 µM	125 µM (≈ 37 µg/mL)	26 µM	76 µM (≈ 22.5 µg/mL)	1	1	Active	> 125 µM	> 125 µM	> 63 µM	> 63 µM	–	–	–	–	–	–
O=C(NO)N/N=C/c1ccccc1O	> 16 µM	> 16 µM	> 16 µM	> 16 µM	–	–	–	> 16 µM	> 16 µM	> 4 µM	> 4 µM	–	–	–	–	–	–
O=C(NO)N/N=C/c1ccc(O)cc1	97 µM	146 µM (≈ 28.5 µg/mL)	40 µM	97 µM (≈ 18.9 µg/mL)	0.4	1	Active	> 250 µM	> 250 µM	> 250 µM	> 250 µM	–	–	–	–	–	–
Oc1ccc([C@@H]2CC(c3ccccc3O)=NN2)cc1	46 µM	125 µM (≈ 31.8 µg/mL)	37 µM	125 µM (≈ 31.8 µg/mL)	1	1	–	20 µM	> 31 µM	> 31 µM	> 31 µM	>2	–	–	–	Active	–
O=C(NO)N1N=C(c2ccccc2O)C[C@H]1c1ccc(O)cc1	42 µM	125 µM (≈ 39.2 µg/mL)	40 µM	> 31 µM	1	–	–	13 µM	> 31 µM	> 31 µM	> 31 µM	>2	–	–	–	Active	–
Cc1ccccc1[C@@H]1CC(c2ccccc2O)=NN1C(N)=S	7 µM	16 µM (≈ 4.98 µg/mL)	7 µM	16 µM (≈ 4.98 µg/mL)	1	1	Active	> 62 µM	> 63 µM	> 31 µM	> 31 µM	–	–	–	–	–	24%
N/C(=N\O)N/N=C/c1ccccc1O	11 µM	222 µM (≈ 43.1 µg/mL)	15 µM	26 µM (≈ 5.05 µg/mL)	1	1	Active	70 µM	250 µM (≈ 48.5 µg/mL)	305 µM	> 500 µM	4	–	>2	Active	–	–
O=C(c1ccccc1)N1N=C(c2ccccc2O)C[C@H]1c1ccccc1O	84 µM	> 500 µM	98 µM	> 500 µM	1	–	–	> 31 µM	> 31 µM	> 63 µM	> 63 µM	–	–	–	–	–	–
O=C(c1ccncc1)N1N=C(c2ccccc2O)C[C@H]1c1ccc(O)cc1	> 8 µM	> 8 µM	> 4 µM	> 4 µM	–	–	–	> 8 µM	> 8 µM	> 8 µM	> 8 µM	–	–	–	–	–	–
CC(=O)N1N=C(c2ccccc2O)C[C@H]1c1ccc(O)cc1	> 8 µM	> 8 µM	> 8 µM	> 8 µM	–	–	–	> 16 µM	> 16 µM	> 16 µM	> 16 µM	–	–	–	–	–	–
C/C(=N\NC(=O)NO)c1ccccc1O	> 8 µM	> 8 µM	> 8 µM	> 8 µM	–	–	–	> 4 µM	> 4 µM	> 2 µM	> 2 µM	–	–	–	–	–	–
O=C(c1ccccc1)N1N=C(c2ccccc2O)C[C@H]1c1ccc(O)cc1	> 63 µM	> 63 µM	> 16 µM	> 63 µM	–	–	–	> 31 µM	> 31 µM	> 16 µM	> 16 µM	–	–	–	–	–	–
O=C(c1ccncc1)N1N=C(c2ccccc2O)C[C@H]1c1ccccc1O	8 µM	16 µM (≈ 5.75 µg/mL)	8 µM	16 µM (≈ 5.75 µg/mL)	1	1	Active	> 16 µM	> 16 µM	> 16 µM	> 16 µM	–	–	–	–	–	–
Cc1ccc(S(=O)(=O)N2N=C(c3ccccc3O)C[C@H]2c2ccc(O)cc2)cc1	> 63 µM	> 63 µM	> 31 µM	> 31 µM	–	–	–	> 31 µM	> 31 µM	> 16 µM	> 16 µM	–	–	–	–	–	–
